# Data from ChEMBL document CHEMBL4837245, “Discovery of VU6028418: A Highly Selective and Orally Bioavailable M4 Muscarinic Acetylcholine Receptor Antagonist” (ACS Med Chem Lett, 2021).
# Experiments:
# [1] = molecular target: T1, Muscarinic acetylcholine receptor M4 (Rattus norvegicus, UniProt P08485); assay: Displacement of [3H]NMS from rat muscarinic receptor M4 expressed in CHO cell membranes incubated for 3 hrs by radiometric scintillation counting analysis; set-up: species or system Cell membrane
# T1 sequence (P08485 whole entry): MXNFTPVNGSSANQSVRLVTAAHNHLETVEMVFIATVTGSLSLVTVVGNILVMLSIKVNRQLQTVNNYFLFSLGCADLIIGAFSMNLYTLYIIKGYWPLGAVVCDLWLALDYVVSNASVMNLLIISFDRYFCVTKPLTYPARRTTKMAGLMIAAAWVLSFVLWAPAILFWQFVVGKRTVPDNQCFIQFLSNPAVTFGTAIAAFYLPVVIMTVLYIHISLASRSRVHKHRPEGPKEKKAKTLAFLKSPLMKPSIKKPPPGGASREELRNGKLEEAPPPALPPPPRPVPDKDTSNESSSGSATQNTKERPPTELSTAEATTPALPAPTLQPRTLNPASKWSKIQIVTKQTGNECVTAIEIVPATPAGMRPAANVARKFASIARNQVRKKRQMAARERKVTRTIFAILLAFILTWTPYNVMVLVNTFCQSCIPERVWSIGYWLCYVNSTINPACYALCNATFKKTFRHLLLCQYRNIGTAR
# [2] = molecular target: CYP2D6 (Homo sapiens, UniProt P10635); assay: Inhibition of CYP2D6 in human liver microsomes using dextromethorphan as substrate preincubated for 15 mins followed by NADPH addition and measured after 8 mins by LC-MS/MS analysis; format: ADME; details: human, liver microsomes, probe dextromethorphan; time 23 min; read-out: INH
# Procedure, shortened: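 Cocktail CYP450 inhibition assay run in human liver microsomes.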
# [3] = AUC (0 to infinity) in Sprague-Dawley rat at 10 mg/kg, po measured upto 24 hrs by LC-MS/MS analysis; format: ADME, organism-based; set-up: route oral, dose 10 mg/kg, time <=24; details: in vivo
# Procedure, shortened: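 Single iv and oral (suspension) dosing; iv/po doses 1/10 mg/kg in SD rat, 1/3 mg/kg in CD-1 mouse and beagle dog. Plasma PK parameters are means from two to three animals per species.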
# [4] = test system: Rattus norvegicus; assay: Reversal of haloperidol-induced catalepsy in rat at 3 mg/kg, po relative to control; format: functional
# Procedure, shortened: (§1)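 Rat haloperidol-induced catalepsy model with oral test dosing at 0.3, 1 and 3 mg/kg alongside vehicle-treated controls. Read-out is latency to withdraw, also expressed as % reversal of catalepsy. Groups compared by ANOVA.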
# [5] = molecular target: Cytochrome P450 2C9 (Homo sapiens, UniProt P11712); assay: Time dependent inhibition of CYP2C9 (unknown origin); format: ADME
# [6] = test system: Rattus norvegicus; assay: Effect on haloperidol-induced catalepsy in rat assessed as reduction in mean latency to withdraw at 3 mg/kg, po (reference value: 43.4 +/- 4.3 sec); format: functional; procedure, shortened: as §1
# Chain of CYP2D6 (P10635 whole entry): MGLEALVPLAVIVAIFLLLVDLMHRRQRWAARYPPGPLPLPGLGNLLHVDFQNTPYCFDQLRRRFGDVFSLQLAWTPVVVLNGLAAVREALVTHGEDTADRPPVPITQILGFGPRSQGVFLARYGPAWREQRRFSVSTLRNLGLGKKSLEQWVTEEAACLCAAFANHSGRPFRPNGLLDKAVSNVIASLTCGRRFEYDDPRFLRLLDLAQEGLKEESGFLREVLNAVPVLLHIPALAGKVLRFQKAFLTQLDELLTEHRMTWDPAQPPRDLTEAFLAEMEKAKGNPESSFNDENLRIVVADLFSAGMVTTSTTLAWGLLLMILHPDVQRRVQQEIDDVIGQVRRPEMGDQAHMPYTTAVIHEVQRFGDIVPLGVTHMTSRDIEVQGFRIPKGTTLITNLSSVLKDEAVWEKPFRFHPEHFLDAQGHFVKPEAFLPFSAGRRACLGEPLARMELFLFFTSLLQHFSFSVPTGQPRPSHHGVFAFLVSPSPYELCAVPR
# Chain of Cytochrome P450 2C9 (P11712 whole entry): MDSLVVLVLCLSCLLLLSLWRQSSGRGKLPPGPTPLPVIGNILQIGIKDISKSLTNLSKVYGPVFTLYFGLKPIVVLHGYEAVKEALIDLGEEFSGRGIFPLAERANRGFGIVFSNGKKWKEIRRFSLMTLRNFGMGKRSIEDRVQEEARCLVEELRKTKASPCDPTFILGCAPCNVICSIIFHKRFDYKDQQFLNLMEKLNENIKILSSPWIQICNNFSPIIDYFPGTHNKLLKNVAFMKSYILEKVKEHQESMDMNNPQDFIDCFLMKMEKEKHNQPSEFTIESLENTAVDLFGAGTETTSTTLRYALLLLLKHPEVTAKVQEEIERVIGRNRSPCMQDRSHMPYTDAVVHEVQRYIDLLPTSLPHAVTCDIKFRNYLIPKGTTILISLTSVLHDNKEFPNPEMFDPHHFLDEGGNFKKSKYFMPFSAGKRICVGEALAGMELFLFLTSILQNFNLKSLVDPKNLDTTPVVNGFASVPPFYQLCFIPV
smiles,measurement,setting,value
Fc1cc(F)c(F)c(-c2ccc(N[C@H]3C[C@@H]4CN(CC5CCOCC5)C[C@@H]4C3)nn2)c1,IC50,[1],0.145 µM
same,IC50 at 8 min,[2],> 30 µM
same,AUC,[3],30 µg·h/mL
same,Activity,[4],65.2%
same,IC50,[5],> 100 µM
same,Activity,[6],15.1 s
